# Assay results from ChEMBL document CHEMBL1671663, “In vivo characterization of the peptide deformylase inhibitor LBM415 in murine infection models” (Antimicrob Agents Chemother, 2009).
# Calls of active or inactive are those of the source. The calls are words filed in the database; no cut-off is given here.
# Assays:
# Streptococcus pneumoniae [1] = assay: Antimicrobial activity against Streptococcus pneumoniae ATCC 6301 by broth microdilution method; type: functional
# In short: (§1)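 MICs determined by broth microdilution following CLSI guidelines. Inocula came from overnight Mueller-Hinton broth (ATCC 49951, NB01021) or overnight Trypticase soy agar culture (ATCC 6301). ATCC 6303 and ATCC 700677 came from a 5-h log culture in Todd-Hewitt broth–30% horse serum.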
# Streptococcus pneumoniae [2] = assay: Antimicrobial activity against Streptococcus pneumoniae ATCC 6303 infected in BALB/c mouse pneumonia model assessed as complete eradication of bacteria at 40 mg/kg, po administered twice daily 3 days starting 16 hrs post infection; type: functional, organism-based; parameters: dose 40 mg/kg
# In short: (§2)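 Anesthetized (ketamine/xylazine) female BALB/c mice (19 to 22 g) inoculated intranasally with 50 µl log-phase culture (1.4 × 10^5 CFU/mouse). Oral treatment, six mice per group, at 16, 27, 40, 51, 64 and 75 h postinfection; vehicle controls. Lungs harvested one day after last dose, homogenized, plated; log10 CFU/lung. Deaths assigned 9 log10 CFU/lung; Kruskal-Wallis with Dunn's test versus control.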
# Mus musculus [3] = assay: Cmax in CD1 mouse at 20 mg/kg, po by liquid chromatography/mass spectroscopy; type: ADME, organism-based; parameters: dose 20 mg/kg, route oral; settings: in vivo
# In short: (§3)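 CD1 mice given 20 mg/kg p.o. or 5 mg/kg i.v.; blood sampled from three mice per time point, first at 0.083 h (i.v.) or 0.25 h (p.o.), last at 24 h. Plasma separated by centrifugation (10,000 rpm, 10 min, 4°C), stored at −80°C, assayed by LC/MS. Mean concentration-time course used for parameters; F from ratio of dose-normalized AUCs; C0 extrapolated from i.v. curve.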
# Streptococcus pneumoniae [4] = assay: Antimicrobial activity against Streptococcus pneumoniae ATCC 6303 infected in BALB/c mouse pneumonia model assessed as reduction in lung bacterial load at 40 mg/kg, po administered twice daily 3 days starting 16 hrs post infection; type: functional; in short: as §2
# Staphylococcus aureus [5] = assay: Antimicrobial activity against methicillin-susceptible Staphylococcus aureus ATCC 13709 by broth microdilution method; type: functional
# In short: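 MIC by broth microdilution following CLSI guidelines.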
# Streptococcus pneumoniae [6] = assay: Antimicrobial activity against Streptococcus pneumoniae ATCC 6303 infected in po dosed BALB/c mouse pneumonia model assessed as complete eradication of bacteria administered twice daily 3 days starting 16 hrs post infection; type: functional; in short: as §2
# Staphylococcus aureus [7] = assay: Antimicrobial activity against methicillin-susceptible Staphylococcus aureus ATCC 49951 by broth microdilution method; type: functional; in short: as §1
# Staphylococcus aureus [8] = assay: Antimicrobial activity against methicillin susceptible Staphylococcus aureus ATCC 49951 infected in po dosed NMRI mouse treated 1 and 5 hrs post infection; type: functional; settings: ATCC 49951, po
# In short: (§4)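 Intraperitoneal infection (0.3 ml/mouse, 10 to 100 times minimal lethal dose) with inoculum in 0.86% NaCl; ATCC 49951 grown overnight in Mueller-Hinton broth (1.7 × 10^7 to 2.2 × 10^7 CFU/mouse), ATCC 13709 in tryptic soy broth (7.3 × 10^7 to 2 × 10^8 CFU/mouse). Groups of 5 to 6 mice, typically three doses, treated 1 and 5 h postinfection; vehicle controls. ED50 by probit analysis of day-8 survival.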
# Staphylococcus aureus [9] = assay: Antimicrobial activity against methicillin-resistant Staphylococcus aureus NB01021 by broth microdilution method; type: functional; in short: as §1
# Staphylococcus aureus [10] = assay: Antimicrobial activity against multiple drug resistant Staphylococcus aureus NB01021 infected in immunocompetent NMRI mouse soft tissue infection model assessed as reduction in thigh bacterial load at 16.7 mg/kg, po administered thrice a day for 2 days; type: functional
# In short: (§5)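 Thigh infection: 50 µl of freshly prepared NB01021 suspension (3.8 × 10^6 CFU/thigh) injected intramuscularly into the left hind thigh of female NMRI mice (20–23 g). Oral doses at 0, 4, 8, 24, 28, 32 h; vehicle controls. Thighs excised 18 h after last dose, homogenized in saline and plated on blood agar (detection limit 100 CFU/thigh). Medians compared to controls by Mann-Whitney rank sum test.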
# [11] = AUC in CD1 mouse at 20 mg/kg, po by liquid chromatography/mass spectroscopy; type: ADME, organism-based; parameters: dose 20 mg/kg, route oral; settings: plasma; in short: as §3
# Staphylococcus aureus [12] = assay: Antimicrobial activity against methicillin susceptible Staphylococcus aureus ATCC 13709 infected in po dosed NMRI mouse treated 1 and 5 hrs post infection; type: functional; settings: ATCC 13709, po; in short: as §4
# Streptococcus pneumoniae [13] = assay: Antimicrobial activity against Streptococcus pneumoniae ATCC 6301 infected in po dosed NMRI mouse administered thrice daily for 4 days; settings: ATCC 6301, po, 96 h
# Streptococcus pneumoniae [14] = assay: Antimicrobial activity against Streptococcus pneumoniae ATCC 6303 infected in BALB/c mouse pneumonia model assessed as reduction in lung bacterial load at 20 mg/kg, po administered twice daily 3 days starting 16 hrs post infection; type: functional; in short: as §2
# [15] = Tmax in CD1 mouse at 20 mg/kg, po by liquid chromatography/mass spectroscopy; type: ADME, organism-based; parameters: dose 20 mg/kg, route oral; settings: in vivo; in short: as §3
# Streptococcus pneumoniae [16] = assay: Antimicrobial activity against multiple drug resistant Streptococcus pneumoniae ATCC 700677 infected in po dosed BALB/c mouse administered twice daily for 3 days; type: functional; settings: ATCC 700677, po, 72 h
# In short: (§6)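 Female BALB/c mice (19–23 g) infected intraperitoneally with ATCC 700677 from a 5-h Todd-Hewitt–30% horse serum log culture, suspended in 5% hog mucin, 1.5 × 10^7 to 2 × 10^7 CFU/mouse. Groups of 5–6, typically three dose levels; vehicle controls. Dosed 1, 5, 17, 27, 42, 51 h post-infection. ED50 from day-8 survival by probit analysis, with 95% CI.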
# Staphylococcus aureus [17] = assay: Antimicrobial activity against methicillin susceptible Staphylococcus aureus ATCC 49951 infected in sc dosed NMRI mouse treated 1 and 5 hrs post infection; type: functional; settings: ATCC 49951, sc; in short: as §4
# [18] = AUC in CD1 mouse at 5 mg/kg, iv by liquid chromatography/mass spectroscopy; type: ADME, organism-based; parameters: dose 5 mg/kg, route intravenous; settings: plasma; in short: as §3
# Streptococcus pneumoniae [19] = assay: Antimicrobial activity against multiple drug-resistant Streptococcus pneumoniae ATCC 700677 by broth microdilution method; type: functional; in short: as §1
# Streptococcus pneumoniae [20] = assay: Antimicrobial activity against Streptococcus pneumoniae ATCC 6303 by broth microdilution method; type: functional; in short: as §1
# Staphylococcus aureus [21] = assay: Antimicrobial activity against multiple drug resistant Staphylococcus aureus NB01021 infected in immunocompetent NMRI mouse soft tissue infection model assessed as reduction in thigh bacterial load at 5.6 mg/kg, po administered thrice a day for 2 days; type: functional; in short: as §5
# [22] = Bioavailability in CD1 mouse at 20 mg/kg, po by liquid chromatography/mass spectroscopy; settings: in vivo
# [23] = Volume of distribution at steady state in CD1 mouse at 5 mg/kg, iv by liquid chromatography/mass spectroscopy; type: ADME, organism-based; parameters: dose 5 mg/kg, route intravenous; settings: in vivo, read-out: Vdss; in short: as §3
# Streptococcus pneumoniae [24] = assay: Antimicrobial activity against multiple drug resistant Streptococcus pneumoniae ATCC 700677 infected in sc dosed BALB/c mouse administered twice daily for 3 days; type: functional; settings: ATCC 700677, sc, 72 h; in short: as §6
# Mus musculus [25] = assay: Drug concentration at time zero in CD1 mouse at 5 mg/kg, iv by liquid chromatography/mass spectroscopy; type: ADME, organism-based; parameters: dose 5 mg/kg, route intravenous; settings: in vivo; in short: as §3
# Staphylococcus aureus [26] = assay: Antimicrobial activity against methicillin-resistant Staphylococcus aureus NB01021 infected in po dosed BALB/c mouse administered 0, 4, 23 hrs post infection; type: functional
# In short: (§7)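 Female BALB/c mice (19–23 g) infected intraperitoneally with MRSA NB01021 in 5% hog gastric mucin, 2.1 × 10^7 to 2.8 × 10^7 CFU/mouse (0.3 ml), 10–100× minimal lethal dose. Three dose levels, groups of 5–6; vehicle controls. Treatment 0, 4 and 23 h post-infection. Observed 8 days; ED50 with 95% CI by probit analysis of day-8 survival.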
# Staphylococcus aureus [27] = assay: Antimicrobial activity against methicillin-resistant Staphylococcus aureus NB01021 infected in sc dosed BALB/c mouse administered 0, 4, 23 hrs post infection; type: functional; in short: as §7
# Streptococcus pneumoniae [28] = assay: Antimicrobial activity against Streptococcus pneumoniae ATCC 6303 infected in BALB/c mouse pneumonia model assessed as reduction in lung bacterial load at 80 mg/kg, po administered twice daily 3 days starting 16 hrs post infection; type: functional; in short: as §2
# [29] = Clearance in CD1 mouse at 5 mg/kg, iv by liquid chromatography/mass spectroscopy; type: ADME, organism-based; parameters: dose 5 mg/kg, route intravenous; settings: in vivo; in short: as §3
# Staphylococcus aureus [30] = assay: Antimicrobial activity against multiple drug resistant Staphylococcus aureus NB01021 infected in immunocompetent NMRI mouse soft tissue infection model assessed as reduction in thigh bacterial load at 50 mg/kg, po administered thrice a day for 2 days; type: functional; in short: as §5
SMILES,MIC (Streptococcus pneumoniae [1]) [µg/mL],MIC (Staphylococcus aureus [5]) [µg/mL],MIC (Staphylococcus aureus [7]) [µg/mL],ED50 (Staphylococcus aureus [8]) [mg/kg],MIC (Staphylococcus aureus [9]) [µg/mL],ED50 (Staphylococcus aureus [12]) [mg/kg],ED50 (Streptococcus pneumoniae [13]) [mg/kg],ED50 (Streptococcus pneumoniae [16]) [mg/kg],ED50 (Staphylococcus aureus [17]) [mg/kg],MIC (Streptococcus pneumoniae [19]) [µg/mL],MIC (Streptococcus pneumoniae [20]) [µg/mL],ED50 (Staphylococcus aureus [26]) [mg/kg],further results
CCCC[C@H](CN(O)C=O)C(=O)N1CCC[C@H]1C(=O)Nc1ccc(F)c[n+]1[O-],0.125,4,0.125,2.3,2,13.2,6.4,36.6,1.1,0.5,2,5.9,Activity (Streptococcus pneumoniae [2]): Active; Cmax (Mus musculus [3]): 4250 ng/mL; log10cfu (Streptococcus pneumoniae [4]): <2; ED50 (Streptococcus pneumoniae [6]): 23.3 mg/kg; log10cfu (Staphylococcus aureus [10]): 5.6; AUC [11]: 5700 ng·h/mL; log10cfu (Streptococcus pneumoniae [14]): 5.1; Tmax [15]: 30 min; AUC [18]: 2690 ng·h/mL; log10cfu (Staphylococcus aureus [21]): 6.3; bioavailability [22]: 53%; Vd [23]: 3.12 L/kg; ED50 (Streptococcus pneumoniae [24]): 4.8 mg/kg; Drug uptake (Mus musculus [25]): 5361 ng/mL; ED50 (Staphylococcus aureus [27]): 0.7 mg/kg; log10cfu (Streptococcus pneumoniae [28]): 2.3; clearance [29]: 30.8 mL/min/kg; log10cfu (Staphylococcus aureus [30]): 3.6
CC1(C)S[C@@H]2[C@H](NC(=O)[C@H](N)c3ccc(O)cc3)C(=O)N2[C@H]1C(=O)O [AMOXICILLIN],0.03,1,0.5,–,128,–,–,–,–,4,0.03,> 50,–
CC[C@H]1OC(=O)[C@H](C)[C@@H](O[C@H]2C[C@@](C)(OC)[C@@H](O)[C@H](C)O2)[C@H](C)[C@@H](O[C@@H]2O[C@H](C)C[C@H](N(C)C)[C@H]2O)[C@](C)(OC)C[C@@H](C)C(=O)[C@H](C)[C@@H](O)[C@]1(C)O [CLARITHROMYCIN],0.015,0.5,1,7.7,> 64,8.7,2.1,> 60,1.2,32,0.03,–,–
CC(=O)NC[C@H]1CN(c2ccc(N3CCOCC3)c(F)c2)C(=O)O1 [LINEZOLID],–,1,1,7,1,10.3,5.6,–,7.4,0.25,–,2,–
